# Results taken from ChEMBL document CHEMBL3227968, “Synthesis and antitumor activity of water-soluble (2-chloroethyl)nitrosoureas” (1979).
# Calls of active or inactive are those of the source. No cut-off for these calls is given here.
# Tests used:
# L1210 [1] = experiment: Antitumor activity against mouse L1210 cells allografted in mouse assessed as tumor inhibition at 4 mg/kg, ip qd for 8 days relative to control; assay type: functional; conditions: route intraperitoneal
# Procedure, shortened: (§1)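 L1210 leukemia, 10⁶ cells per mouse implanted ip. Dosing ip once daily for 8 days from day 1, with solutions prepared fresh daily. Read-out: median survival time as %T/C = (MST treated/MST control) × 100, with T/C > 125 taken as significant inhibition. Survivors counted at 30 days, six mice per dose.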
# L1210 [2] = experiment: Antitumor activity against mouse L1210 cells allografted in mouse assessed as mouse survival after 30 days at 0.5 mg/kg, ip qd for 8 days relative to control; assay type: functional, organism-based; design: dose 0.5 mg/kg
# Procedure, shortened: (§2)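 L1210 leukemia, 10⁶ cells implanted ip per mouse. Dosing ip once daily for 8 days starting day 1, with solutions prepared fresh daily. Six mice per dose level. Survivors counted at day 30. Median survival time also recorded as %T/C = (MST treated/MST control) × 100, with T/C > 125 taken as significant.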
# L1210 [3] = experiment: Antitumor activity against mouse L1210 cells allografted in mouse assessed as mouse survival after 30 days at 0.25 mg/kg, ip qd for 8 days relative to control; assay type: functional, organism-based; design: dose 0.25 mg/kg; procedure, shortened: as §2
# L1210 [4] = experiment: Antitumor activity against mouse L1210 cells allografted in mouse assessed as tumor inhibition at 0.5 mg/kg, ip qd for 8 days relative to control; assay type: functional; conditions: route intraperitoneal; procedure, shortened: as §1
# L1210 [5] = experiment: Antitumor activity against mouse L1210 cells allografted in mouse assessed as tumor inhibition at 2 mg/kg, ip qd for 8 days relative to control; assay type: functional; conditions: route intraperitoneal; procedure, shortened: as §1
# L1210 [6] = experiment: Antitumor activity against mouse L1210 cells allografted in mouse assessed as tumor inhibition at 16 mg/kg, ip qd for 8 days relative to control; assay type: functional; conditions: route intraperitoneal; procedure, shortened: as §1
# L1210 [7] = experiment: Antitumor activity against mouse L1210 cells allografted in mouse assessed as mouse survival after 30 days at 2 mg/kg, ip qd for 8 days relative to control; assay type: functional, organism-based; design: dose 2 mg/kg; procedure, shortened: as §2
# L1210 [8] = experiment: Antitumor activity against mouse L1210 cells allografted in mouse assessed as tumor inhibition at 0.25 mg/kg, ip qd for 8 days relative to control; assay type: functional; conditions: route intraperitoneal; procedure, shortened: as §1
# L1210 [9] = experiment: Antitumor activity against mouse L1210 cells allografted in mouse assessed as mouse survival after 30 days at 32 mg/kg, ip qd for 8 days relative to control; assay type: functional, organism-based; design: dose 32 mg/kg; procedure, shortened: as §2
# L1210 [10] = experiment: Antitumor activity against mouse L1210 cells allografted in mouse assessed as tumor inhibition at 8 mg/kg, ip qd for 8 days relative to control; assay type: functional; conditions: route intraperitoneal; procedure, shortened: as §1
# L1210 [11] = experiment: Antitumor activity against mouse L1210 cells allografted in mouse assessed as mouse survival after 30 days at 1 mg/kg, ip qd for 8 days relative to control; assay type: functional, organism-based; design: dose 1 mg/kg; procedure, shortened: as §2
# L1210 [12] = experiment: Antitumor activity against mouse L1210 cells allografted in mouse assessed as median survival time at 32 mg/kg, ip qd for 8 days relative to control; assay type: functional; conditions: route intraperitoneal; procedure, shortened: as §1
# L1210 [13] = experiment: Antitumor activity against mouse L1210 cells allografted in mouse assessed as tumor inhibition at 1 mg/kg, ip qd for 8 days relative to control; assay type: functional; conditions: route intraperitoneal; procedure, shortened: as §1
# L1210 [14] = experiment: Antitumor activity against mouse L1210 cells allografted in mouse assessed as mouse survival after 30 days at 8 mg/kg, ip qd for 8 days relative to control; assay type: functional, organism-based; design: dose 8 mg/kg; procedure, shortened: as §2
# L1210 [15] = experiment: Antitumor activity against mouse L1210 cells allografted in mouse assessed as mouse survival after 30 days at 4 mg/kg, ip qd for 8 days relative to control; assay type: functional, organism-based; design: dose 4 mg/kg; procedure, shortened: as §2
# L1210 [16] = experiment: Antitumor activity against mouse L1210 cells allografted in mouse assessed as mouse survival after 30 days at 16 mg/kg, ip qd for 8 days relative to control; assay type: functional, organism-based; design: dose 16 mg/kg; procedure, shortened: as §2
# L1210 [17] = experiment: Antitumor activity against mouse L1210 cells allografted in mouse assessed as mouse survival after 30 days at 8 mg/kg, ip single dose relative to control; assay type: functional, organism-based; design: dose 8 mg/kg
# Procedure, shortened: (§3)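 L1210 leukemia, 10⁶ cells implanted ip per mouse. One ip dose given on day 1. Six mice per dose level. Survivors counted at day 30. Median survival time also recorded as %T/C = (MST treated/MST control) × 100, with T/C > 125 taken as significant.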
# L1210 [18] = experiment: Antitumor activity against mouse L1210 cells allografted in mouse assessed as mouse survival after 30 days at 4 mg/kg, ip single dose relative to control; assay type: functional, organism-based; design: dose 4 mg/kg; procedure, shortened: as §3
# L1210 [19] = experiment: Antitumor activity against mouse L1210 cells allografted in mouse assessed as tumor inhibition at 2 mg/kg, ip single dose relative to control; assay type: functional; conditions: route intraperitoneal
# Procedure, shortened: (§4)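 L1210 leukemia, 10⁶ cells per mouse inoculated ip. Single ip dose given on day 1. Median survival time expressed as %T/C = (MST treated/MST control) × 100, with T/C > 125 counted as significant. Mice surviving at 30 days were recorded, six mice per treatment dose.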
# L1210 [20] = experiment: Antitumor activity against mouse L1210 cells allografted in mouse assessed as mouse survival after 30 days at 2 mg/kg, ip single dose relative to control; assay type: functional, organism-based; design: dose 2 mg/kg; procedure, shortened: as §3
# L1210 [21] = experiment: Antitumor activity against mouse L1210 cells allografted in mouse assessed as median survival time at 32 mg/kg, ip single dose relative to control; assay type: functional; conditions: route intraperitoneal; procedure, shortened: as §4
# L1210 [22] = experiment: Antitumor activity against mouse L1210 cells allografted in mouse assessed as mouse survival after 30 days at 32 mg/kg, ip single dose relative to control; assay type: functional, organism-based; design: dose 32 mg/kg; procedure, shortened: as §3
# L1210 [23] = experiment: Antitumor activity against mouse L1210 cells allografted in mouse assessed as tumor inhibition at 16 mg/kg, ip single dose relative to control; assay type: functional; conditions: route intraperitoneal; procedure, shortened: as §4
# L1210 [24] = experiment: Antitumor activity against mouse L1210 cells allografted in mouse assessed as tumor inhibition at 8 mg/kg, ip single dose relative to control; assay type: functional; conditions: route intraperitoneal; procedure, shortened: as §4
# L1210 [25] = experiment: Antitumor activity against mouse L1210 cells allografted in mouse assessed as tumor inhibition at 4 mg/kg, ip single dose relative to control; assay type: functional; conditions: route intraperitoneal; procedure, shortened: as §4
SMILES,T/C (L1210 [1]),Survival (L1210 [2]),Survival (L1210 [3]),T/C (L1210 [4]),T/C (L1210 [5]),T/C (L1210 [6]),Survival (L1210 [7]),T/C (L1210 [8]),Survival (L1210 [9]),T/C (L1210 [10]),Survival (L1210 [11]),T/C (L1210 [12]),T/C (L1210 [13]),Survival (L1210 [16]),further results
O=NN(CCCl)C(=O)N[C@H]1[C@H](O)[C@H](O)[C@@H](O)[C@@H]1O,207%,inactive,inactive,114%,221%,>471%,inactive,144%,inactive,243%,inactive,171%,157%,,Survival (L1210 [14]): inactive
O=NN(CCCl)C(=O)N[C@H]1[C@H](O)[C@@H](O)[C@@H](O)[C@@H]1O,229%,inactive,inactive,107%,171%,171%,inactive,100%,inactive,336%,inactive,143%,114%,inactive,Survival (L1210 [15]): inactive
O=NN(CCCl)C(=O)N[C@H]1[C@@H](O)[C@@H](O)[C@H](NC(=O)N(CCCl)N=O)[C@@H](O)[C@@H]1O,,,,,,,,,,,,,,,Survival (L1210 [17]): inactive; Survival (L1210 [18]): inactive; T/C (L1210 [19]): 150%; Survival (L1210 [20]): inactive; T/C (L1210 [21]): 136%; Survival (L1210 [22]): inactive; T/C (L1210 [23]): >471%; T/C (L1210 [24]): 214%; T/C (L1210 [25]): 171%
O=NN(CCCl)C(=O)N[C@H]1[C@H](O)[C@H](O)[C@H](O)[C@@H]1O,250%,inactive,inactive,114%,143%,>471%,inactive,107%,inactive,>471%,inactive,186%,114%,Active,
